# PAFAH2 FP inh = inhibitors of human PAFAH2 | inhibition, % at 3.39 µM | AID 492956 | recombinant PAFAH2, FP-rhodamine activity probe, fluorescence polarization | 340,000 tested, 0.99% active | Q99487;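 active = inhibition above the mean over all tested compounds plus 3 SD, cut at about 30% in these data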;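 also: inhibitors block probe labeling of enzyme so polarization drops; 0% = enzyme with DMSO and 100% = wells lacking PAFAH2 protein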
# PAFAH1B3 inh = PAFAH1B3 (human) inhibition. Q15102. recombinant PAFAH1B3, FP-rhodamine probe, fluorescence polarization. inhibition, % at 3.39 µM. 340,000 tested, 0.28% active;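 active = inhibition above the screen-wide average of all tested compounds plus 3 SD, cut at about 25% in these data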;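 also: 0% = enzyme with DMSO only and 100% = wells lacking PAFAH1B3 protein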
# PAFAH1B2 inh = blocks human PAF acetylhydrolase 1b catalytic subunit 2; P68402; recombinant PAFAH1B2, FP-rhodamine activity probe, fluorescence polarization; inhibition, % at 3.39 µM; 340,000 tested, 1.2% active; AID 492953;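 active = inhibition above the mean of all tested compounds plus 3 SD, cut at about 24% in these data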;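 also: 0% = enzyme with DMSO and 100% = wells lacking PAFAH1B2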
# Target sequence (P68402 whole entry, looked up): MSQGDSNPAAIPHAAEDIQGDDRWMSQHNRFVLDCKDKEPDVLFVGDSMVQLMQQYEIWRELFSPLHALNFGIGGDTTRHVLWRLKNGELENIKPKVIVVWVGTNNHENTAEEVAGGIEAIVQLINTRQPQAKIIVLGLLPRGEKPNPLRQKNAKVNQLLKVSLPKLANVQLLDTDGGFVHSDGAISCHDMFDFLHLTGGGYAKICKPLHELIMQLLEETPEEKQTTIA
# UCH37 inh = human UCH37 deubiquitinating enzyme inhibition; 330,000 tested, 0.33% active; AID 588478; Q9Y5K5; inhibition, % (no concentration beside the values); purified proteasome/UCH37, Ub-AMC cleavage fluorescence;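 active = mean inhibition over replicate wells above about 20%, limit read from the data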;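 also: 0% = compound-free wells with enzyme and 100% = wells lacking proteasome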
# Target sequence (Q9Y5K5 whole entry, looked up): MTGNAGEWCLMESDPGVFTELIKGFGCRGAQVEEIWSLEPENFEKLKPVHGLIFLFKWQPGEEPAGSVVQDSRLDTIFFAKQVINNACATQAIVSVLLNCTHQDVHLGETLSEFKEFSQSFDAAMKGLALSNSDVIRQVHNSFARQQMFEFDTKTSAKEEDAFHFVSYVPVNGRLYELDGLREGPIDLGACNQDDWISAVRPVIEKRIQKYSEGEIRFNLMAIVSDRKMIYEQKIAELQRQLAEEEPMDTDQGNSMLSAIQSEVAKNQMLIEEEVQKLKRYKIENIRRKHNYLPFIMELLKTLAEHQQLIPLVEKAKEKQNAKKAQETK
#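 Test system – human UCH37 enzyme supplied as purified proteasome complex · Incubation – 30 min preincubation with enzyme, 25 min cleavage at room temperature · Detection – AMC fluorescence from Ub-AMC cleavage, excitation 355 nm, emission 460 nm · Benchmarks – no-proteasome wells (full inhibition) and compound-free wells (no inhibition)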
# pPAFAH inh = pPAFAH (human) enzyme inhibition. Q13093. recombinant pPAFAH, FP-rhodamine probe fluorescence polarization. inhibition, % at 3.39 µM. 330,000 tested, 1.5% active;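 active = inhibition above the mean inhibition across the screen plus 3 SD, cut at about 25% in these data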;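 also: inhibitors block binding of the rhodamine activity-based probe so polarization drops; 0% = enzyme with DMSO and 100% = wells lacking pPAFAH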
# NR3A LBD binder = NR3A (human) ligand-binding domain modulation. NR3A LBD differential scanning fluorimetry, Tm shift; 0% = protein alone, 100% = glycine-bound protein. Tm shift relative to glycine control, % at 25 µM. 340,000 tested, 2.5% active;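 active = melting temperature shift of at least 10% of the positive control shift, at one fixed dose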
# * = called active by the depositor; i = inactive; . = not tested or not shown. Compounds with a hit are over-represented: about 4.8% of the library has one in this group of screens.
SMILES,PAFAH2 FP inh,PAFAH1B3 inh,PAFAH1B2 inh,UCH37 inh,pPAFAH inh,NR3A LBD binder
CSc1nsc2nc(=O)c(/C=C3\C=Nc4ccccc43)c(N)n12,3.8,-1.9,12.7,0.8,-2.2,22.3*
C(=N\Nc1nnnn1-c1ccccc1)/c1ccncc1,-2.0,10.9,6.7,.,5.4,1.0
CCN(CC)CCN(C(=O)c1ccc(S(=O)(=O)N(CC)c2ccccc2)cc1)c1nc2c(OC)ccc(OC)c2s1,-2.5,-4.6,30.5*,2.5,4.5,11.9*
Oc1cc(NCc2ccc(F)cc2)cc2cccnc12,5.4,17.7,4.3,3.1,7.3,-1.8
CCN(CC(=O)NCc1ccc(Cl)cc1)C(=O)/C=C/c1ccccc1,2.2,6.1,26.5*,4.8,5.6,-2.4
CC(=O)Nc1ccc(NC(=O)CSc2nnc(NC(=O)c3ccco3)s2)cc1,-1.7,14.4,6.8,3.3,1.7,15.9*
COc1ccc(C=NNC(=O)c2ccc(COc3ccccc3Cl)o2)c(OC)c1C,.,.,.,-4.5,.,.
CC1C(=NO)CC(c2ccco2)NC1c1ccco1 (stereo not given),.,.,.,3.0,.,.
N#CC1=C(N)N2C(=C(C#N)C1c1cccc(Br)c1)Nc1ccccc12 (stereo not given),18.9,3.7,-1.1,4.9,5.7,23.9*
CC(=O)c1sc2nc(-c3cccs3)ccc2c1N,5.5,7.2,8.4,-46.9,3.8,22.4*
Cc1ccc(C(=O)ON=C2CCCc3ccccc32)cc1,.,.,.,2.9,.,.
ON=Cc1cccnc1Sc1ccccc1,.,.,.,0.1,.,.
CCCNC(=O)Nc1cc(S(=O)(=O)CC)ccc1O,2.3,3.3,-2.5,-0.3,7.7,-2.2
CC(=NNC(=S)Nc1ccc(F)cc1)C1CC1,.,.,.,4.1,.,.
O=C(NNC(=S)Nc1ccc(F)cc1)c1cccc([N+](=O)[O-])c1,2.2,11.0,10.1,-2.0,0.2,-4.0
CCOc1ccc2nc(NC(=O)c3ccco3)sc2c1,9.2,8.0,5.5,-10.5,-5.4,7.9
O=C(CCOc1ccccc1)N1CCN(c2ccc(O)cc2)CC1,11.6,2.7,2.0,5.0,30.8*,0.3
Oc1[nH]c2ccccc2c1C=NN1CCCCC1,.,.,.,10.5,.,.
Cc1ccc(C=Nn2c(-c3cccnc3)n[nH]c2=S)s1,.,.,.,4.2,.,.
CCn1nc(C)c(C=NNC(=O)Cn2nnc(N)n2)c1C,.,.,.,0.7,.,.
Cc1csc(Nc2nc(N)c(C(=O)Nc3cc(Cl)ccc3F)o2)n1,-0.5,6.1,-5.0,1.3,10.7,21.8*
Cc1ccc2nc(-c3ccc(NS(=O)(=O)c4ccc(F)c(F)c4)cc3)sc2c1,5.8,-1.9,-4.0,-183.3,24.3,36.1*
Fc1ccc(NN=C2CC(c3ccccc3)Oc3ccccc32)c(F)c1 (stereo not given),.,.,.,2.7,.,.
COc1ccc(S(=O)(=O)N(C)CC(=O)NC2CCCCC2)cc1Cl,-3.5,7.2,3.1,-0.7,3.5,11.2*
CC(=O)c1ccc(Nc2nc3ccccc3nc2NS(=O)(=O)c2cccs2)cc1,18.2,5.5,1.0,-26.4,26.9*,-1.9
SMILES,PAFAH2 FP inh,PAFAH1B3 inh,PAFAH1B2 inh,UCH37 inh,pPAFAH inh,NR3A LBD binder
Cc1ccc(C2=C(O)C(=O)C(c3ccc(C)cc3)=C(O)C2=O)cc1,62.7*,65.1*,40.5*,.,.,-5.0
N#CC1=C(S)N(c2ccccc2)C(c2ccco2)NC1=O (stereo not given),8.0,9.6,1.5,4.3,4.5,-1.2
O=C(COc1ccc2ccccc2c1)NN=CC1CC=CCC1 (stereo not given),.,.,.,5.0,.,.
O=[N+]([O-])c1ccc(-c2cnc(SC(c3ccccc3)c3ccccc3)[nH]2)cc1,-8.2,3.5,0.5,-2.3,-17.2,26.1*
O=C(NN=Cc1ccco1)c1cc(-c2ccncc2)nc2ccccc12,.,.,.,8.4,.,.
Cc1ccc(-c2csc(N)n2)s1,3.1,4.2,16.1,5.0,11.0,-1.9
COc1ccc(C(=NO)c2nccc3cc(OC)c(OC)cc23)cc1OC,.,.,.,1.5,.,.
Cc1ccc(CNC(=O)c2ccc3c(=O)c(O)c(-c4ccc(C)cc4)[nH]c3c2)cc1,-21.6,11.5,7.7,-7.0,26.7*,-3.7
Cn1cccc1/C=C1\SC(=S)N(NC(=O)c2ccccc2)C1=O,0.7,8.4,0.8,11.0,5.5,-6.7
COc1cc2c(cc1NC(=O)Nc1ccc(F)cc1)oc1ccccc12,-2.5,2.3,-0.6,-34.3,1.8,185.5*
CC(=O)Nc1c(S(=O)(=O)c2ccccc2)c2nc3ccccc3nc2n1Cc1ccccc1,9.2,5.4,2.0,-132.7,9.9,-6.1
Fc1ccc(-c2nc(-c3cccs3)[nH]c2-c2ccc(F)cc2)cc1,1.3,11.0,5.2,-103.1,3.1,19.1*
CN(C)c1ccc(C=NN2C(=O)c3ccccc3C2=O)cc1,.,.,.,6.7,.,.
CCCCOP(=O)(OCCCC)C(Nc1ccccc1)c1ccc2c(c1)OCO2 (stereo not given),8.8,-0.4,7.4,2.1,2.8,14.3*
Cc1cc2c(nc1C)CCCN2C[C@@H](C)ON=C1[C@H]2CCn3c(=O)n(-c4ccccc4)c(=O)n3[C@H]2[C@H](O)[C@@H]2O[C@H]12,.,.,.,-117.1,.,.
Oc1cc(OCc2ccccc2)ccc1-c1[nH]ncc1-c1ccccc1,-4.3,1.4,0.9,6.4,9.1,16.7*
COc1ccc(C2CC(c3ccccc3)=NN2c2ccc(C=NNC(=O)c3ccncc3)cc2)cc1 (stereo not given),.,.,.,-2.0,.,.
COc1cc2cccc(OC)c(=O)c2c(OC)c1OC,-3.4,8.1,-1.3,2.7,-3.2,-0.5
Cc1cc(NS(=O)(=O)c2ccccc2)ccc1NS(=O)(=O)c1ccccc1,11.9,4.8,28.3*,3.3,.,-4.3
Cc1ccc(C)c(Cn2nnc3c(=O)[nH]c(C(=O)NCC4CCCO4)nc32)c1 (stereo not given),2.0,1.9,67.0*,1.6,0.2,3.8
COc1cc(N)c(Cl)cc1C(=O)OCC(=O)NCC1CCCO1 (stereo not given),8.6,-2.0,5.1,1.1,1.6,0.3
O=C(Nc1nc(-c2ccc(Cl)s2)cs1)c1cccs1,4.8,2.3,-3.2,-11.7,8.7,16.9*
CC(=O)Nc1nonc1NC(C)=O,-2.3,8.2,7.5,3.9,2.7,0.1
CN(Cc1c(C(=O)NN=Cc2c(F)cccc2Cl)nnn1-c1nonc1N)c1ccccc1,.,.,.,-0.5,.,.
O=C(CCCOc1ccc(Cl)cc1Cl)NN=CC1CCCCC1,.,.,.,-1.8,.,.
CCc1ccc(-c2nc(NC(=O)c3ccc(OCC(=O)Nc4ccc(F)cc4)c(OC)c3)sc2C)cc1,1.1,-11.5,0.2,-72.2,-1.6,1.9
C=CCc1cccc(/C=N/NC(=O)CNc2ccccc2OC)c1O,11.2,8.5,4.5,.,12.7,13.3*
COc1cc(OC)nc(Oc2cc(C=NO)ccc2OC)n1,.,.,.,-1.8,.,.

# Source: PubChem BioAssay (several laboratories)
